From ChEMBL document CHEMBL1955832, “Facile synthesis, characterization and pharmacological activities of 3,6-disubstituted 1,2,4-triazolo[3,4-b][1,3,4]thiadiazoles and 5,6-dihydro-3,6-disubstituted-1,2,4-triazolo[3,4-b][1,3,4]thiadiazoles” (2012)
≈ marks a conversion by molar mass, not a printed value. Calls of active or inactive are those of the source. The calls are words filed in the database; no cut-off is given here.

Columns and labels:
[1] = system: Rattus norvegicus; test: Antiinflammatory activity rat assessed as reduction of carrageenan-induced paw oedema at 100 mg/kg, po administered 30 mins before carrageenan challenge measured after 60 to 180 mins; format: functional, organism-based; design: dose 100 mg/kg
Outline: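 Rats randomly assigned, 100 mg/kg orally as suspension in 1% carboxymethyl cellulose, 30 min before carrageenan injected into right hind paw. Paw thickness measured with vernier callipers at 60, 120 and 180 min. Diclofenac reference; mean ± SEM, n = 6, vs vehicle control.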

[2] = system: Mus musculus; test: Analgesic activity Wistar albino mouse assessed as tail withdrawal latency time at 100 mg/kg, po administered by intragastric tube after 60 mins (reference value: 1.363 +/- 0.1297 sec); format: functional
[3] = system: Mus musculus; test: Analgesic activity Wistar albino mouse assessed as tail withdrawal latency time at 100 mg/kg, po administered by intragastric tube after 120 mins (reference value: 1.363 +/- 0.1297 sec); format: functional
[4] = system: Mus musculus; test: Analgesic activity Wistar albino mouse assessed as tail withdrawal latency time at 100 mg/kg, po administered by intragastric tube after 180 mins (reference value: 1.363 +/- 0.1297 sec); format: functional
[5] = system: Radical scavenging activity; test: Antioxidant activity of the compound assessed as DPPH radical scavenging activity at 200 ug/ml after 20 mins; format: functional
Outline: (§1)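 Compound dissolved in methylene dichloride at the stated concentration, mixed with 4 mL 0.1 mM methanolic DPPH, held 20 min at ambient temperature; absorbance read at 517 nm. Scavenging % = (A_DPPH − A_test)/A_DPPH × 100. Triplicate; ascorbic acid positive control.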

[6] = system: Radical scavenging activity; test: Antioxidant activity of the compound assessed as DPPH radical scavenging activity at 400 ug/ml after 20 mins; format: functional; outline: as §1
[7] = system: Radical scavenging activity; test: Antioxidant activity of the compound assessed as DPPH radical scavenging activity at 800 ug/ml after 20 mins; format: functional; outline: as §1
[8] = system: Staphylococcus aureus; test: Antibacterial activity against Staphylococcus aureus ATTC 25923 after 16 to 18 hrs by serial dilution method; format: functional
Outline: (§2)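 Serial drug dilutions in Mueller-Hinton broth adjusted to pH 5.0 with phosphate buffer, inoculated with standardized bacterial suspension, incubated 16–18 h at 37 °C; MIC taken as lowest concentration without conspicuous growth.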

[9] = system: Staphylococcus aureus; test: Antibacterial activity against Staphylococcus aureus ATTC 25923 at MIC after 3 to 4 days by disc diffusion method; format: functional
Outline: (§3)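 Agar well diffusion: seeded agar plates dried 1 h at 37 °C, wells punched and filled with test compound at MIC level in DMSO; DMSO solvent control. Plates in triplicate, kept at 37 °C for 3–4 days; zone of inhibition read.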

[10] = system: Escherichia coli; test: Antibacterial activity against Escherichia coli ATTC 25922 after 16 to 18 hrs by serial dilution method; format: functional; outline: as §2
[11] = system: Escherichia coli; test: Antibacterial activity against Escherichia coli ATTC 25922 at MIC after 3 to 4 days by disc diffusion method; format: functional; outline: as §3
[12] = system: Pseudomonas aeruginosa; test: Antibacterial activity against Pseudomonas aeruginosa ATTC 27853 after 16 to 18 hrs by serial dilution method; format: functional; outline: as §2
[13] = system: Pseudomonas aeruginosa; test: Antibacterial activity against Pseudomonas aeruginosa ATTC 27853 at MIC after 3 to 4 days by disc diffusion method; format: functional; outline: as §3
[14] = system: Klebsiella pneumoniae; test: Antibacterial activity against recultured Klebsiella pneumoniae after 16 to 18 hrs by serial dilution method; format: functional; outline: as §2
[15] = system: Klebsiella pneumoniae; test: Antibacterial activity against recultured Klebsiella pneumoniae at MIC after 3 to 4 days by disc diffusion method; format: functional; outline: as §3
[16] = system: Talaromyces marneffei; test: Antifungal activity against recultured Penicillium marneffei by serial plate dilution method; format: functional
[17] = system: Talaromyces marneffei; test: Antifungal activity against recultured Penicillium marneffei at MIC after 3 to 4 days; format: functional
[18] = system: Trichophyton mentagrophytes; test: Antifungal activity against recultured Trichophyton mentagrophytes by serial plate dilution method; format: functional
[19] = system: Trichophyton mentagrophytes; test: Antifungal activity against recultured Trichophyton mentagrophytes at MIC after 3 to 4 days; format: functional
[20] = system: Aspergillus flavus; test: Antifungal activity against Aspergillus flavus NCIM 524 by serial plate dilution method; format: functional
[21] = system: Aspergillus flavus; test: Antifungal activity against Aspergillus flavus NCIM 524 at MIC after 3 to 4 days; format: functional
[22] = system: Aspergillus fumigatus; test: Antifungal activity against Aspergillus fumigatus NCIM 902 by serial plate dilution method; format: functional
[23] = system: Aspergillus fumigatus; test: Antifungal activity against Aspergillus fumigatus NCIM 902 at MIC after 3 to 4 days; format: functional

Compound	Activity [1]	Time [2]	Time [3]	Time [4]	inhibition [5]	inhibition [6]	inhibition [7]	MIC [8]	diameter of the inhibition zone (DIZ) [9]	MIC [10]	diameter of the inhibition zone (DIZ) [11]	MIC [12]	diameter of the inhibition zone (DIZ) [13]	MIC [14]	diameter of the inhibition zone (DIZ) [15]	MIC [16]	diameter of the inhibition zone (DIZ) [17]	MIC [18]	diameter of the inhibition zone (DIZ) [19]	MIC [20]	other results
COc1ccc(C2Nn3c(nnc3-c3cc(OC)ccc3Br)S2)cc1 (stereo not given)	Active	3.468 s	3.334 s	2.841 s	40.6%	65.9%	77.9%	29.8 µM (≈ 12.5 µg/mL)	11 mm	29.8 µM (≈ 12.5 µg/mL)	11 mm	29.8 µM (≈ 12.5 µg/mL)	11 mm	29.8 µM (≈ 12.5 µg/mL)	11 mm	14.9 µM (≈ 6.25 µg/mL)	16 mm	29.8 µM (≈ 12.5 µg/mL)	11 mm	29.8 µM (≈ 12.5 µg/mL)	diameter of the inhibition zone (DIZ) [21]: 11 mm; MIC [22]: 14.9 µM (≈ 6.25 µg/mL); diameter of the inhibition zone (DIZ) [23]: 16 mm
O=C1O[C@H]([C@@H](O)CO)C(O)=C1O	–	–	–	–	87.6%	95%	96%	–	–	–	–	–	–	–	–	–	–	–	–	–	–
COc1ccc(Br)c(-c2nnc3n2NC(c2ccc([N+](=O)[O-])cc2)S3)c1 (stereo not given)	Active	3.675 s	3.563 s	2.425 s	53.2%	72.4%	82.7%	28.8 µM (≈ 12.5 µg/mL)	11 mm	28.8 µM (≈ 12.5 µg/mL)	11 mm	14.4 µM (≈ 6.25 µg/mL)	16 mm	14.4 µM (≈ 6.25 µg/mL)	16 mm	14.4 µM (≈ 6.25 µg/mL)	16 mm	28.8 µM (≈ 12.5 µg/mL)	11 mm	14.4 µM (≈ 6.25 µg/mL)	diameter of the inhibition zone (DIZ) [21]: 16 mm; MIC [22]: 14.4 µM (≈ 6.25 µg/mL); diameter of the inhibition zone (DIZ) [23]: 16 mm
COc1ccc(Br)c(-c2nnc3sc(-c4cc([N+](=O)[O-])cc([N+](=O)[O-])c4)nn23)c1	Active	3.675 s	3.563 s	2.425 s	58.5%	68.4%	78%	13.1 µM (≈ 6.25 µg/mL)	16 mm	13.1 µM (≈ 6.25 µg/mL)	16 mm	26.2 µM (≈ 12.5 µg/mL)	11 mm	13.1 µM (≈ 6.25 µg/mL)	16 mm	26.2 µM (≈ 12.5 µg/mL)	11 mm	13.1 µM (≈ 6.25 µg/mL)	16 mm	13.1 µM (≈ 6.25 µg/mL)	diameter of the inhibition zone (DIZ) [21]: 16 mm; MIC [22]: 13.1 µM (≈ 6.25 µg/mL); diameter of the inhibition zone (DIZ) [23]: 16 mm
COc1ccc(Br)c(-c2nnc3sc(-c4cc(Cl)cc(Cl)c4)nn23)c1	Active	3.421 s	3.075 s	2.388 s	49.8%	54.3%	66.8%	27.4 µM (≈ 12.5 µg/mL)	11 mm	13.7 µM (≈ 6.25 µg/mL)	16 mm	13.7 µM (≈ 6.25 µg/mL)	16 mm	13.7 µM (≈ 6.25 µg/mL)	16 mm	13.7 µM (≈ 6.25 µg/mL)	16 mm	13.7 µM (≈ 6.25 µg/mL)	16 mm	27.4 µM (≈ 12.5 µg/mL)	diameter of the inhibition zone (DIZ) [21]: 11 mm; MIC [22]: 13.7 µM (≈ 6.25 µg/mL); diameter of the inhibition zone (DIZ) [23]: 16 mm
COc1ccc(Br)c(-c2nnc3n2NC(c2ccccc2OC)S3)c1 (stereo not given)	Active	2.387 s	2.652 s	2.501 s	–	–	–	29.8 µM (≈ 12.5 µg/mL)	11 mm	14.9 µM (≈ 6.25 µg/mL)	16 mm	29.8 µM (≈ 12.5 µg/mL)	11 mm	29.8 µM (≈ 12.5 µg/mL)	11 mm	29.9 µM (≈ 12.5 µg/mL)	11 mm	14.9 µM (≈ 6.25 µg/mL)	16 mm	14.9 µM (≈ 6.25 µg/mL)	diameter of the inhibition zone (DIZ) [21]: 16 mm; MIC [22]: 14.9 µM (≈ 6.25 µg/mL); diameter of the inhibition zone (DIZ) [23]: 16 mm
